In ChEMBL document CHEMBL4513216, “Probing the Open Global Health Chemical Diversity Library for Multistage-Active Starting Points for Next-Generation Antimalarials” (ACS Infect Dis, 2020):

Test: Toxicity liver stage against HepG2, at 10uM
Type: cell-based
Design: test concentration 10 uM, cell line HepG2-A16-CD81EGFP
Settings: human, HepG2-A16-CD81EGFP cells; read-out: INHIBITION
Summary of the method: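 Uninfected HepG2-A16-CD81EGFP cells, 3 × 10^3 per well, 1536-well, plated on prespotted compound at 10 μM final, parasite-free screening media added to match infected plates; puromycin 10 μM positive, DMSO 0.5% negative; run in parallel with 48 h PbLuc assay at 37 °C, 5% CO2; viability by CellTiter-Glo luminescence, normalized to controls.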

| SMILES | cytotoxicity at 10 µM [%] |
| --- | --- |
| Cc1ccc2c(c1)CCC21CCN(C(=O)CN(C)C)CC1 | -6.25 |
| Cc1c(CN2CCCCC2)c(O)n(CCCO)c(=O)c1C#N | -5.03 |
| COCCNC(=O)[C@@H]1CN(Cc2sccc2C)C[C@H]2OCC[C@H]21 | 2.98 |
| CCNS(=O)(=O)C1CCN(C(=O)c2c(F)cc(F)cc2F)C1 (centres undefined) | 7.43 |
| CC(=O)N1CCN(Cc2nccs2)CC2(CC(=O)N(C)C2)C1 (centres undefined) | 3.03 |
| CCC(C)[C@H](NC(=O)c1cc(F)ccc1-n1cnnn1)C(=O)OC (some centres undefined) | 2.53 |
| CC(C)c1nccc([C@H]2C[C@@H]3CCN(Cc4ccoc4)C[C@H]3O2)n1 | -4.45 |
| CC(=O)N(C)c1nc(CN2CCOC(Cn3cccn3)C2)cs1 (centres undefined) | -12.8 |
| CCn1nccc1CNc1nc(N)nc2c1nc(C)n2C | -8.13 |
| COC(=O)c1sccc1NC(=O)C1CCCN1C(=O)c1ccco1 (centres undefined) | 20.3 |
| COc1cc(Cl)ccc1C(=O)NCc1n[nH]c(C)n1 | -4.07 |
| Cc1cc(NC(=O)CNCc2csc(-c3ncccn3)n2)ccc1Cl | -7.21 |
| CNCC(=O)Nc1ccc(-c2cnc(NCCS(C)(=O)=O)nc2)cc1 | -3.08 |
| Cc1nc(C2CN(C)CCO2)cc(N2CCSCC2)n1 (centres undefined) | -15.6 |
| CC1c2ncc(COCc3ccccn3)n2CCN1C1CCCC1 (centres undefined) | 12.8 |
| Cc1nc(CN2CCCC(CCc3cccc(C(F)(F)F)c3)C2)co1 (centres undefined) | -0.0825 |
| c1cc(CNCc2ccnc(N3CCCCC3)c2)c2c(c1)OCCCO2 | 21.4 |
| CN(C)C(=O)C1CCC2(CCN(C(=O)Nc3ccc(F)cc3)CC2)O1 (centres undefined) | -111 |
| COCCN1C(=O)CC(N2CCN(c3ccc(OC)cc3)CC2)C1=O (centres undefined) | -12.6 |
| Cc1[nH]n(C)c2nc(=O)cc(C(F)(F)C(F)(F)F)c1-2 | -2.22 |
| CC(C)c1cc(O)nc(C2CCCN2C(=O)C(C)(C)C)n1 (centres undefined) | -17.8 |
| CCCNC(=O)C(C)Nc1ccc(OCC)cc1 (centres undefined) [PROPETAMIDE] | 8.84 |

| SMILES | cytotoxicity at 10 µM [%] |
| --- | --- |
| CC1CCCCN1Cc1ccc(-c2ccccc2C(=O)O)cc1 (centres undefined) | 6.74 |
| Cc1cnn(CCC(=O)N2CCCN(c3cccnn3)CC2)c1 | 1.47 |
| Cc1nc(C)n(C2CCCN(C(=O)CCOCC(C)C)C2)n1 (centres undefined) | -0.734 |
| CC(C)Cc1noc(CN2CCC(C(=O)NCC3CCCO3)CC2)n1 (centres undefined) | 3.13 |
| Cc1ccoc1C(=O)NCC(c1ccccc1Cl)N1CCOCC1 (centres undefined) | 8.21 |
| CN(Cc1ccccc1)CC1(O)CCCN(CCC2CCCCC2)C1=O (centres undefined) | -2.3 |
| CCCn1[nH]c(CNc2cccc(Cl)c2)nc1=O | 0.566 |
| Fc1cnc(N2CCO[C@H]3CN(CC4CCC4)C[C@H]32)nc1 | -8.71 |
| O=C(c1cncnc1)N1C[C@@H]2CC[C@H](Oc3cccc(F)c3)[C@@H]2C1 | -17.1 |
| CCC/C=C/c1ccc(CN2CCN(C)CC2)cn1 | -8.61 |
| Cc1cc(N2CCN(CC(=O)N(C)C)CC2)nc(-c2ccncc2)n1 | -3.96 |
| CC(C)(CN1CCC2(CCNCC2)CC1)N1CCOCC1 | -148 |
| CN1CCC(c2cccc(NCc3nccn3C)n2)CC1 | 8.28 |
| CCCN1CCc2[nH]cnc2C12CCN(C(=O)CCn1cccn1)CC2 | 7.36 |
| Cc1nn(CC(=O)N(C)Cc2nncn2C(C)C)c(=O)c2ccccc12 | 3.1 |
| CCc1ccc(C(=O)N(CC(F)(F)F)C2CCCOC2)o1 (centres undefined) | -7.59 |
| Cc1nn(C)c(Cl)c1C1CCCN1C(=O)c1ccc(O)nc1 (centres undefined) | -11.2 |
| N#Cc1cc(F)ccc1CN1CCCCC1Cn1cncn1 (centres undefined) | 5.41 |
| O=C(c1cnc(C2CC2)nc1O)N1CCN(Cc2ccccc2F)CC1 | -1.83 |
| CNC(=O)[C@H]1C[C@H]2OCC[C@H]2N(CC2CC2)C1 | 4.17 |
| Cc1noc(C)c1CN1CCO[C@H]2CN(Cc3cnn(C)c3)C[C@H]21 | -0.292 |
| CN1CCN(CCOc2ccc(NC(=O)c3cnc[nH]3)cc2)CC1 | 0.71 |

| SMILES | cytotoxicity at 10 µM [%] |
| --- | --- |
| COCCN(C)C[C@@H]1CN(C(=O)c2cccc(Cl)c2)C[C@@H]1CO | -16.7 |
| CC(=O)N1CCc2ccc(NC(=O)c3cn(C)nn3)cc2C1 | 5.45 |
| Cc1ccc(CN2CCCC3(CCN(S(=O)(=O)N(C)C)C3)C2)o1 (centres undefined) | 7.49 |
| Cn1ncc(N2CCC(CNC(=O)[C@@H](N)c3ccccc3)CC2)cc1=O | 4.18 |
| CCOCC1CN(C(=O)Cc2ccccn2)Cc2cnn(C)c21 (centres undefined) | 6.9 |
| CC(C)c1nc(CNC(C(=O)N2CCOCC2)C(C)C)no1 (centres undefined) | 6.43 |
| CC1CCCN(c2ccccc2OCC(=O)NC2CC2)C1 (centres undefined) | 10.1 |
| CCNC(=O)C1CCCN(c2ccc(C#N)cc2C(F)(F)F)C1 (centres undefined) | 1.28 |
| CC(C)OCCCN(Cc1ccncc1)Cc1cccc(F)c1 | -15.6 |
| Cc1ccc2[nH]nc(C(=O)NCC3CCN(Cc4c[nH]cn4)C3)c2c1 (centres undefined) | -15.1 |
| CCn1cc(-c2cc(C(F)(F)F)n(CCCN)n2)cn1 | -7.86 |
| CC(c1nc(-c2ccccc2)no1)N1CCc2c(ncn2C2CC2)C1 (centres undefined) | 7.12 |
| CC(NC(=O)C1=NN(C)C(=O)CC1)c1ccc(Cl)cc1Cl (centres undefined) | -10.4 |
| Cc1ccc(CNCc2cc(Br)c3c(c2)OCO3)cc1 | 5.35 |
| CCN(Cc1noc(CC(C)C)n1)Cc1cc2ccc(F)cc2[nH]c1=O | 3.34 |
| Cn1cc(CN2CCCC3(CCN3S(C)(=O)=O)C2)cn1 (centres undefined) | -68.4 |
| O=S1(=O)C[C@@H]2[C@H](C1)N(Cc1cc(Cl)cc(Cl)c1)CCN2CC1CC1 | 27.6 |
| O=C1CCNc2ccc(F)cc2CN1Cc1ccco1 | -1.36 |
| CCCN(C(=O)CN1CCn2c(nnc2C2CC2)C1)C1=CCCCC1 | 6.19 |
| CCCS(=O)(=O)N(C)C(=O)CCc1ccccc1 | 4.83 |
| CC(C)NC(=O)C1CN(C(=O)c2ccco2)CC12CCOCC2 (centres undefined) | -0.516 |
| Cc1cc(C)c2c(N(C)CC3CCN(CC(C)C)C3)ncnc2n1 (centres undefined) | 1.61 |

| SMILES | cytotoxicity at 10 µM [%] |
| --- | --- |
| c1coc(CNc2nnc(Cc3ccsc3)o2)c1 | -2.28 |
| O=C(c1ccc(C2CCCO2)s1)N1CCOCC1 (centres undefined) | 10.3 |
| Cc1ncnc2c1CCN(C(=O)c1ccsc1)CC2 | -0.443 |
| Cc1ccc(CN2CCC[C@@H]3CN(C(=O)c4ccco4)C[C@@H]32)s1 | -1.05 |
| Cc1nccn1-c1cc(CNC(=O)C2CCC(=O)N2)ccn1 (centres undefined) | -1.24 |
| O=C(NCCCN1CCc2ccccc2C1)c1ccccc1Cl | -13 |
| Cc1ccc(NC(=O)N2CCN(C(=O)CC3CCCC3)CC2)s1 | 4.36 |
| CN1CCC(CN2CCC3(CCCN(Cc4ccoc4)C3)C2=O)CC1 (centres undefined) | -12.9 |
| CCN(CC)Cc1cn2c(n1)CN(C(=O)Cc1ccsc1)CC2 | -143 |
| CC(C)(C)OC(=O)NCCNC(=O)c1ccc2cc[nH]c2c1 | -0.224 |
| O=C(O)CCc1cc2n(n1)CCN(Cc1ccc3[nH]ccc3c1)C2 | -2.32 |
| N#Cc1ncn(Cc2c(F)cccc2Cl)n1 | -3.94 |
| CN1CCOC(C(=O)Nc2nc(-c3ccccc3F)n[nH]2)C1 (centres undefined) | 8.65 |
| CCOCc1ccccc1NC(=O)NC1CCN(CC(F)(F)F)C1 (centres undefined) | 1.81 |
| CCN(CC)C(=O)CN1CCC2(C=Cc3cc(Cl)c(C)cc3O2)CC1 | -3.02 |
| C1CC(CN2C[C@@H]3CC[C@H]2CN(Cc2nnc(C4CC4)o2)C3)C1 | 1.19 |
| CC(C)(C)C(=O)NCCC1CN(Cc2ccccc2F)CCO1 (centres undefined) | -2.05 |
| COCCCN1CC2(CCN(C(=O)Cc3csc(C)n3)CC2)CC1=O | 5.06 |
| Cc1ccc2c(c1)SCC(=O)N2Cc1noc(C2CCCO2)n1 (centres undefined) | -0.0938 |
| CCCn1ncnc1C(C)NC(=O)C1CCN(C(=O)C2CC2)CC1 (centres undefined) | -147 |
| COc1ccc(CN2CC[C@H]3[C@H](CO[C@H]3CNC(=O)N(C)C)C2)cc1 | 6.96 |
| Cc1cccc(CS(=O)(=O)c2nnc(N3CCOCC3)s2)c1 | -3.48 |

| SMILES | cytotoxicity at 10 µM [%] |
| --- | --- |
| Cc1nc(C)n(C2CCCN(C(=O)CCc3ccncc3)C2)n1 (centres undefined) | -5.23 |
| CC1CCCCN1C(=O)c1ccn(COc2ccc(F)cc2)n1 (centres undefined) | 4.7 |
| COC[C@H]1CC[C@H]2[C@H](CCN2S(=O)(=O)Cc2ccccc2)O1 | 8.25 |
| CCN(CC(=O)NC)S(=O)(=O)c1cnc2c(c1)c(C)nn2C | -1.56 |
| NC(=O)c1ccc(C(=O)N2CCCCC2Cn2cccn2)s1 (centres undefined) | 0.977 |
| O=C(NCCOc1ccc(F)cc1)C1CCCN(C(=O)C2CC2)C1 (centres undefined) | 0.856 |
| O=C(c1ccc(Cl)s1)N1CCC2(CNS(=O)(=O)c3cnccc3O2)C1 (centres undefined) | 15.5 |
| COc1cc(Cl)ccc1CNC(=O)N(C)C(C)CS(C)(=O)=O (centres undefined) | -50.1 |
| Cc1nc(COc2ccc(S(=O)(=O)N(C)C)cc2)sc1C | -1.13 |
| CN(Cc1cccc(Cl)c1)C(=O)Cn1nc(-c2ccc(F)cc2)oc1=O | -19.9 |
| O=C(CCCc1cn[nH]c1)N1C[C@@H](CN2CCCC2)C[C@H](CO)C1 | -8.96 |
| O=C(CN1CCOC1=O)N1CCc2nnc(Cc3ccccc3)n2CC1 | -45.6 |
| Cc1ccc(Sc2ccc(CN3CCC4(CCCNC4=O)C3)o2)cc1 (centres undefined) | -3.68 |
| Nc1nc(CCCNC(=O)C2CCCN(Cc3ccco3)C2)cs1 (centres undefined) | -0.745 |
| Cc1cc(N2CCc3c(ncn3C)C2)nc(N)n1 | -7.93 |
| CC(=O)N1CCO[C@@H]2CN(Cc3ccccc3Cl)C[C@@H]2C1 | -110 |
| CN(C)CCn1ccnc1C1CCCN(c2nccc3ccccc23)C1 (centres undefined) | -7.55 |
| CN(C)C(CNC(=O)OCC(F)(F)F)c1ccsc1 (centres undefined) | -44.4 |
| O=C(NC[C@H]1C[C@@H]2CCN1C[C@@H]2CN1CCOCC1)Nc1ccsc1 | 1.03 |
| N#Cc1ccc(OCCN2CCNC(=O)C2c2cccs2)cc1 (centres undefined) | -2.62 |
| Cc1ccc2c(c1)cc(CN1CC[C@](C)(O)[C@H](C)C1)n2C | 0.379 |
